Here are results for 17 compounds from PubChem BioAssay.

Assay [1] can be described thus: SK-BR-3 cell growth inhibitors, pilot screen, 24 h, human (AID 572;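 active means viability at or below 10% of carrier control in both of two separate runs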;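 further: compound exposure lasted between 18 and 24 h rather than exactly 24 h; 100% = carrier-treated control wells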). The settings on record: SK-BR-3 viability, CellTiter-Glo luminescence, at 10 µM, stronger effect = lower value. On the technique in general: In ATP-based viability assays light output follows the ATP content of the culture.
Assay [2] can be described thus: HUVEC growth inhibition – cell-based, human, primary screen (AID 575;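 active means viability at or below 30% in both replicate assays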;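 further: 100% = median of untreated cell wells with 0.1% DMSO on each plate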). Conditions: HUVEC proliferation, CellTiter-Glo luminescence, 72 h; at 10 µM; stronger effect = lower value. The method, boiled down: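 System: primary human umbilical vein endothelial cells; Quantity: 1250 endothelial cells in each well; Buffer or medium: supplemented EBM, 2% fetal bovine serum; Doses: one dose, 10 µM final, 0.1% DMSO; Incubation: 72 h compound incubation; Technique: ATP-based CellTiter-Glo luminescent read; Evaluation: percent of median DMSO-control luminescence; Controls: vehicle and MePR control wells.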

Assay [3] is described as follows: growth inhibitors of H69AR lung tumor, primary screen, human, duplicate replicates (AID 580;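 active means viability at or under a set limit in both replicates, limit being median viability minus 3 SD, cut at about 48% in these data, passing the limit was not always enough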;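 further: 100% = mean luminescence of untreated wells and 0% = no signal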). Conditions: H69AR lung tumor cells viability, ATP luminescence, 72 h; at 10 µM; stronger effect = lower value.
Assay [4] in a line: reversal of MRP1-mediated doxorubicin resistance, pilot screen, H69AR cells, doxorubicin co-treatment (AID 601). The settings on record: CellTiter-Glo, 72 h, at 10 µM; for differential viability (reversal): stronger effect = higher value.
Assay [5] in a line: 384-well plate pilot, post-Golgi transport modulator project, inhibition of yeast transport mutant growth (AID 636; in the data active means inhibition above about 31%). The settings on record: absorbance 615 nm, about 18 h, stronger effect = higher value.
Assay [6] is described as follows: growth suppression of yeast trafficking mutant, preliminary HTS, modulators of trafficking downstream of Golgi apparatus project, 1536-format plate, OD 615 nm (AID 637; in the data active means inhibition above about 30%). The settings on record: yeast transport mutant growth, absorbance 615 nm, 18 h; stronger effect = higher value.
Setting [7] is: H69AR cells + 2 uM doxorubicin, measured here: viability with 2 uM doxorubicin, stronger effect = lower value.
Setting [8] is: H69AR cells, compound alone cytotoxicity.

Calls of active or inactive are those of the source.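 How the source made its calls, unless noted: active means viability loss from added drug above about 55%, and viability with drug at most 40%, in both replicates (limit read from the data, passing the limit was not always enough); inconclusive means both conditions met in only one replicate; inactive means neither replicate meets both conditions.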

In general, viability refers to a read-out of living cells in per cent, often relative to untreated cells. In general, inhibition refers to the relative decrease from the control value, in per cent. As for `CC(C)NCC(O)COc1cccc2[nH]ccc12` (stereo unspecified), the viability in assay [1] is 111% (inactive); in assay [2], 78.3% (inactive); in assay [3] it was 99.2% (inactive); in assay [4] (setting [7]) it was 101%; in assay [4] (setting [8]), 99.2%. Further, the differential viability (reversal) in assay [4] (H69AR cells + 2 uM doxorubicin) is -1.55% (inactive). The inhibition in assay [5] is -3.25% (inactive); in assay [6] it was -3.17% (inactive).

Consider `Cn1cc(C(=O)NC2CCCCCCC2)c(=O)c2cc(S(=O)(=O)N3CCCC3)ccc21`, for which the viability in assay [1] is 76.5% (inactive); in assay [2], 79.8% (inactive); in assay [3] it was 90.9% (inactive); in assay [4] (setting [7]) it was 90.6%; in assay [4] (setting [8]), 90.9%. Also, the differential viability (reversal) in assay [4] (H69AR cells + 2 uM doxorubicin) is 0.325% (inactive). Moreover, the inhibition in assay [5] is -5.95% (inactive); in assay [6], -4.67% (inactive).

Consider `CCOC(=O)C1CCCN(C(=O)Cc2ccc(OC)c(OC)c2)C1` (stereo unspecified), for which the viability is 81% (inactive) in assay [1]; 99.5% (inactive) in assay [2]; 94.5% (inactive) in assay [3]; 91.8% in assay [4] (setting [7]); 94.5% in assay [4] (setting [8]). Moreover, in assay [4] (H69AR cells + 2 uM doxorubicin), the differential viability (reversal) was 2.69% (inactive). The inhibition is -6.85% (inactive) in assay [5] and 1.09% (inactive) in assay [6].

On to `COc1cc2c(=O)nc3n(c2cc1OC)C(c1ccccc1)N=C(N)N3` (stereo unspecified), for which the viability was 69% (inactive) in assay [1]; 109% (inactive) in assay [2]; 97.1% (inactive) in assay [3]; 99.4% in assay [4] (setting [7]); 97.1% in assay [4] (setting [8]). Moreover, in assay [4] (H69AR cells + 2 uM doxorubicin), the differential viability (reversal) was -2.35% (inactive). The inhibition in assay [5] is -2.84% (inactive); in assay [6], 20.2% (inactive).

In the case of `CCCNC(=O)N1CCN(S(=O)(=O)c2ccc(C)c(C)c2)CC1`, the viability was 85% (inactive) in assay [1]; 112% (inactive) in assay [2]; 95% (inactive) in assay [3]; 95.7% in assay [4] (setting [7]); 95% in assay [4] (setting [8]). In assay [4] (H69AR cells + 2 uM doxorubicin), the differential viability (reversal) is -0.65% (inactive). Also, the results for the inhibition in assay [5] and in assay [6] were 3.42% (inactive) and 0% (inactive), respectively.

Regarding `Cc1ccccc1Cc1c(C)nc2c(C(=O)N3CCN(Cc4ccc5c(c4)OCO5)CC3)cnn2c1C`, the viability in assay [1] is 103% (inactive); in assay [2], 59.6% (inactive); in assay [3], 79% (inactive); in assay [4] (setting [7]) it was 72.1%; in assay [4] (setting [8]), 79%. Besides, the differential viability (reversal) in assay [4] (H69AR cells + 2 uM doxorubicin) was 6.94% (inactive). In addition, the figures for the inhibition in assay [5] and in assay [6] were -1.04% (inactive) and 1.48% (inactive), respectively.

`COc1cc(C)c(Br)cc1S(=O)(=O)N1CCOCC1`: the viability in assay [1] is 84% (inactive); in assay [2], 99.6% (inactive); in assay [3], 100% (inactive); in assay [4] (setting [7]) it was 86%; in assay [4] (setting [8]), 100%. The differential viability (reversal) in assay [4] (H69AR cells + 2 uM doxorubicin) is 14.5% (inactive). In addition, the inhibition in assay [5] was -5.48% (inactive); in assay [6], -0.18% (inactive).

In the case of `CCC1CCCCN1CCCNC(=O)c1ccc(CS(=O)(=O)Cc2ccccc2F)o1` (stereo unspecified), the viability is 106% (inactive) in assay [1]; 114% (inactive) in assay [2]; 92.9% (inactive) in assay [3]; 105% in assay [4] (setting [7]); 92.9% in assay [4] (setting [8]). For the same compound, the differential viability (reversal) in assay [4] (H69AR cells + 2 uM doxorubicin) was -12.3% (inactive). Further, the inhibition in assay [5] is -7.4% (inactive); in assay [6] it was 2.73% (inactive).

With `CC(C)NCC(O)COc1ccc(CCOCC2CC2)cc1` (stereo unspecified), the viability in assay [1] was 102% (inactive); in assay [2] it was 83.3% (inactive); in assay [3] it was 95.8% (inactive); in assay [4] (setting [7]) it was 111%; in assay [4] (setting [8]), 95.8%. The differential viability (reversal) in assay [4] (H69AR cells + 2 uM doxorubicin) was -14.9% (inactive). Also, the inhibition in assay [5] was -0.91% (inactive); in assay [6], -5% (inactive).

Turning to `O=C(NC1CCCC1)C(NS(=O)(=O)c1cccc2nsnc12)c1ccccc1` (stereo unspecified), the viability in assay [1] was 116% (inactive); in assay [2] it was 103% (inactive); in assay [3] it was 79% (inactive); in assay [4] (setting [7]) it was 81.5%; in assay [4] (setting [8]) it was 79%. The differential viability (reversal) in assay [4] (H69AR cells + 2 uM doxorubicin) is -2.47% (inactive). Besides, the values for the inhibition in assay [5] and in assay [6] were -8.08% (inactive) and 8.18% (inactive), respectively.

For `CC(C)(C)NC(=O)CN(C(=O)C1CSC(=O)C1)c1ccc2c(c1)OCCO2` (stereo unspecified), the viability is 92% (inactive) in assay [1]; 112% (inactive) in assay [2]; 91.5% (inactive) in assay [3]; 92.6% in assay [4] (setting [7]); 91.5% in assay [4] (setting [8]). Further, the differential viability (reversal) in assay [4] (H69AR cells + 2 uM doxorubicin) was -1.13% (inactive). Further, the inhibition in assay [5] was 0.95% (inactive); in assay [6] it was -4.55% (inactive).

In the case of `Cc1nc(SCC(=O)Nc2cc(C)on2)c2c3c(sc2n1)CCCC3`, the viability in assay [1] is 66.5% (inactive); in assay [2] it was 78.5% (inactive); in assay [3], 30.4% (active); in assay [4] (setting [7]), 24.2%; in assay [4] (setting [8]), 30.4%. In addition, the differential viability (reversal) in assay [4] (H69AR cells + 2 uM doxorubicin) was 6.21% (inactive). For the same compound, the inhibition is -2.97% (inactive) in assay [5] and -1.11% (inactive) in assay [6].

On to `C[C@@H]1C[C@H]2[C@@H]3C[C@H](F)C4=CC(=O)C=C[C@]4(C)[C@@]3(F)[C@@H](O)C[C@]2(C)[C@@]1(O)C(=O)COC(=O)C(C)(C)C`, for which the viability in assay [1] was 103% (inactive); in assay [2], 76.9% (inactive); in assay [3], 79.5% (inactive); in assay [4] (setting [7]), 87.3%; in assay [4] (setting [8]), 79.5%. The differential viability (reversal) in assay [4] (H69AR cells + 2 uM doxorubicin) was -7.82% (inactive). Moreover, the inhibition was -3.38% (inactive) in assay [5] and -11.3% (inactive) in assay [6].

With `CC(NCCc1ccc(O)cc1)C(O)c1ccc(O)cc1` (stereo unspecified), the viability in assay [1] is 99% (inactive); in assay [2] it was 101% (inactive); in assay [3], 99.4% (inactive); in assay [4] (setting [7]) it was 92.3%; in assay [4] (setting [8]), 99.4%. In assay [4] (H69AR cells + 2 uM doxorubicin), the differential viability (reversal) was 7.11% (inactive). The values for the inhibition in assay [5] and in assay [6] were -2.73% (inactive) and 0.67% (inactive), respectively.

Consider `CCN(CCO)C(=O)CC(c1ccccc1)c1cc(Br)ccc1O` (stereo unspecified), for which the viability in assay [1] is 101% (inactive); in assay [2] it was 101% (inactive); in assay [3] it was 93.8% (inactive); in assay [4] (setting [7]), 97%; in assay [4] (setting [8]), 93.8%. Moreover, the differential viability (reversal) in assay [4] (H69AR cells + 2 uM doxorubicin) was -3.22% (inactive). In addition, the inhibition in assay [5] was -2.3% (inactive); in assay [6] it was -3.09% (inactive).

In the case of `CCCCn1nnnc1NCc1cccs1`, the viability is 98% (inactive) in assay [1]; 97% (inactive) in assay [2]; 99.2% (inactive) in assay [3]; 84.8% in assay [4] (setting [7]); 99.2% in assay [4] (setting [8]). The differential viability (reversal) in assay [4] (H69AR cells + 2 uM doxorubicin) was 14.4% (inactive). Besides, the inhibition in assay [5] is -6.49% (inactive); in assay [6], -0.33% (inactive).

With `Cc1cc(N2C(=O)CC(N3CCN(c4ccc(C(=O)c5cccs5)cc4)CC3)C2=O)no1` (stereo unspecified), the viability in assay [1] is 96% (inactive); in assay [2], 87.4% (inactive); in assay [3] it was 87.6% (inactive); in assay [4] (setting [7]), 92.6%; in assay [4] (setting [8]), 87.6%. Further, the differential viability (reversal) in assay [4] (H69AR cells + 2 uM doxorubicin) was -4.99% (inactive). The inhibition in assay [5] is -3.42% (inactive); in assay [6], 13.6% (inactive).
